Columns and labels:
[1] = target: GABA-A receptor; anion channel; assay: In vitro binding affinity to the Gamma-aminobutyric acid A receptor complex in absence of GABA in rat cerebellum tissue; type: tissue-based
[2] = target: GABA-A receptor; anion channel; assay: In vitro binding affinity to the Gamma-aminobutyric acid A receptor complex in presence of GABA in rat cerebellum tissue; type: tissue-based
[3] = target: T1, GABA-A receptor; anion channel (Rattus norvegicus) (UniProt O09028+P15431+P18506+P18508+P19969+P20236+P23574+P23576+P28471+P28473+P30191+P62813+P63079+P63138+Q91ZM7+Q9ES14); assay: Ratio of IC50 in the presence and absence of GABA.; type: functional
[4] = system: Mus musculus; assay: In vivo Horizontal screen test for motor impairment by the compound at the mentioned dose of 100, i.p. ( mg/kg); out of 6 tested animals; type: functional
Summary of the method: (§1)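 Mice were dosed ip with compound or vehicle (10 mL/kg). After 1 h, just before sc pentylenetetrazole, they were placed on an inverted horizontal screen. Passing meant climbing to the top side within 1 min. Results are reported as number passed over number tested.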

[5] = system: Mus musculus; assay: In vivo suppression of pentylenetetrazole-induced convulsions by the compound at the mentioned dose of, 100, i.p. ( mg/kg); out of 6 tested animals; type: functional
Summary of the method: (§2)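 Mice were dosed ip with compound or vehicle (10 mL/kg). Pentylenetetrazole 85 mg/kg sc was given 1 h later. Mice were housed individually and watched for 30 min for clonic convulsions, scored present or absent. Results are reported as number convulsed over number tested.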

[6] = system: Mus musculus; assay: In vivo Horizontal screen test for motor impairment by the compound at the mentioned dose of 1, i.p. ( mg/kg); out of 12 tested animals; type: functional
Summary of the method: (§3)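 Mice were dosed orally or ip (vehicle 10 mL/kg). At 1 h, just before PTZ, each was placed on an inverted horizontal screen and scored pass/fail for climbing to the top side within 1 min. Result given as number passed/number tested.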

[7] = system: Mus musculus; assay: In vivo Horizontal screen test for motor impairment by the compound at the mentioned dose of 10, i.p. (mg/kg); out of 12 tested animals; type: functional; summary of the method: as §3
[8] = system: Mus musculus; assay: In vivo Horizontal screen test for motor impairment by the compound at the mentioned dose of 30, i.p. (mg/kg); out of 11 tested animals; type: functional; summary of the method: as §3
[9] = system: Mus musculus; assay: In vivo Horizontal screen test for motor impairment by the compound at the mentioned dose of 30, p.o. (mg/kg); out of 12 tested animals; type: functional; summary of the method: as §3
[10] = system: Mus musculus; assay: In vivo suppression of pentylenetetrazole-induced convulsions by the compound at the mentioned dose of, 1, i.p. ( mg/kg); out of 12 tested animals; type: functional
Summary of the method: (§4)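 Mice received compound or vehicle (10 mL/kg) po or ip. After 1 h they got pentylenetetrazole 85 mg/kg sc. They were housed individually and observed 30 min for clonic convulsions (present/absent). Result given as number convulsed/number tested.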

[11] = system: Mus musculus; assay: In vivo suppression of pentylenetetrazole-induced convulsions by the compound at the mentioned dose of, 10, i.p. (mg/kg); out of 12 tested animals; type: functional; summary of the method: as §4
[12] = system: Mus musculus; assay: In vivo suppression of pentylenetetrazole-induced convulsions by the compound at the mentioned dose of, 30, i.p. (mg/kg); out of 11 tested animals; type: functional; summary of the method: as §4
[13] = system: Mus musculus; assay: In vivo suppression of pentylenetetrazole-induced convulsions by the compound at the mentioned dose of, 30, p.o. (mg/kg); out of 12 tested animals; type: functional; summary of the method: as §4
[14] = system: Mus musculus; assay: In vivo Horizontal screen test for motor impairment by the compound at the mentioned dose of 30, i.p. (mg/kg); out of 6 tested animals; type: functional; summary of the method: as §3
[15] = system: Mus musculus; assay: In vivo suppression of pentylenetetrazole-induced convulsions by the compound at the mentioned dose of, 30, i.p. (mg/kg); out of 6 tested animals; type: functional; summary of the method: as §4
[16] = target: T1, GABA-A receptor; anion channel (Rattus norvegicus); assay: Relative binding to GABA-A receptor in the presence and absence of GABA; type: functional
[17] = system: Mus musculus; assay: In vivo Horizontal screen test for motor impairment by the compound at the mentioned dose of 1, i.p. ( mg/kg); out of 6 tested animals; type: functional; summary of the method: as §1
[18] = system: Mus musculus; assay: In vivo Horizontal screen test for motor impairment by the compound at the mentioned dose of 10, i.p. (mg/kg); out of 6 tested animals; type: functional; summary of the method: as §1
[19] = system: Mus musculus; assay: In vivo suppression of pentylenetetrazole-induced convulsions by the compound at the mentioned dose of, 1, i.p. ( mg/kg); out of 6 tested animals; type: functional; summary of the method: as §2
[20] = system: Mus musculus; assay: In vivo suppression of pentylenetetrazole-induced convulsions by the compound at the mentioned dose of, 10, i.p. (mg/kg); out of 6 tested animals; type: functional; summary of the method: as §2

| Structure (SMILES) | IC50 [1] [µM] | IC50 [2] [µM] | GS [3] | other results |
| --- | --- | --- | --- | --- |
| CCCCc1ccc(C2=NN(P(=O)(OC)c3ccccc3)CCC2)cc1 (configuration not stated) | 2 | 0.5 | 4 |  |
| CC(C)OP(=O)(c1ccccc1)N1CCCC(c2ccc(Cl)c(Cl)c2)=N1 (configuration not stated) | 10 | 1.4 | 7.1 | Horizontal screen [4]: 0 number passed; Induced convulsion [5]: 4 number convulsed |
| CCCCc1ccc(C2=NN(S(=O)(=O)c3ccc(C)cc3)CCC2)cc1 | > 11 | 2.2 | 5 |  |
| CCCCc1ccc(C2=NN(S(=O)(=O)c3ccc(CCCC)cc3)CCC2)cc1 | > 11 | 0.21 | 52.4 | Horizontal screen [6]: 11 number passed; Horizontal screen [7]: 12 number passed; Horizontal screen [8]: 10 number passed; Horizontal screen [9]: 12 number passed; Induced convulsion [10]: 9 number convulsed; Induced convulsion [11]: 8 number convulsed; Induced convulsion [12]: 10 number convulsed; Induced convulsion [13]: 12 number convulsed |
| CCc1ccc(C2=NN(S(=O)(=O)c3ccc(I)cc3)CCC2)cc1 | 10 | 0.9 | 11.1 |  |
| COc1ccc(C2=NN(P(=O)(OC)c3ccccc3)CCC2)cc1 (configuration not stated) | > 11 | 6.4 | 1.7 |  |
| CCCCc1ccc(C2=NN(S(=O)(=O)c3ccc(I)cc3)CCC2)cc1 | 10 | 0.77 |  | Horizontal screen [14]: 3 number passed; Induced convulsion [15]: 6 number convulsed; GABA shift [16]: 13.7 |
| CC(C)c1ccc(C2=NN(S(=O)(=O)c3ccc(I)cc3)CCC2)cc1 | > 11 | 6.31 | 1.7 |  |
| CCOP(=O)(c1ccccc1)N1CCCC(c2ccc(Cl)c(Cl)c2)=N1 (configuration not stated) | 1.39 | 1.05 | 1.3 | Horizontal screen [17]: 5 number passed; Horizontal screen [18]: 5 number passed; Induced convulsion [19]: 6 number convulsed; Induced convulsion [20]: 6 number convulsed |
| COP(=O)(c1ccccc1)N1CCCC(c2ccc(Br)cc2)=N1 (configuration not stated) | > 11 | > 11 |  |  |
| CCCCc1ccc(S(=O)(=O)N2CCCC(c3ccc(CC(C)C)cc3)=N2)cc1 | > 11 | > 11 |  |  |
| CCCCc1ccc(S(=O)(=O)N2CCCC(c3ccc(C(C)C)cc3)=N2)cc1 |  | 10 |  |  |
| C[C@]12CC[C@@H](O)C[C@@H]1CC[C@@H]1[C@@H]2CC[C@]2(C)[C@@H](C(=O)CO)CC[C@@H]12 | 3.05 | 0.09 | 33.9 |  |
| CCCCCCc1ccc(C2=NN(S(=O)(=O)c3ccc(I)cc3)CCC2)cc1 | > 11 | > 11 |  |  |
| CC(C)Cc1ccc(C2=NN(S(=O)(=O)c3ccc(I)cc3)CCC2)cc1 | > 11 | > 11 |  |  |
| COP(=O)(c1ccccc1)N1CCCC(c2ccc(Cl)c(C(F)(F)F)c2)=N1 (configuration not stated) | 8.3 | 6.6 | 1.3 |  |
| CCCCc1ccc(C2=NN(P(=O)(OCC)c3ccccc3)CCC2)cc1 (configuration not stated) | 1.12 | 0.73 | 1.5 | Horizontal screen [18]: 5 number passed; Induced convulsion [20]: 5 number convulsed |
| CCCCc1ccc(S(=O)(=O)N2CCCC(c3ccc(CC)cc3)=N2)cc1 | 3.77 | 1.8 | 2.1 |  |
| CCCCc1ccc(C2=NN(S(=O)(=O)c3ccccc3)CCC2)cc1 | > 11 | 1.1 | 10 | Horizontal screen [4]: 4 number passed; Induced convulsion [5]: 5 number convulsed |
| CCCCc1ccc(C2=NN(S(=O)(=O)c3ccc(Cl)cc3)CCC2)cc1 | > 11 | > 11 |  |  |
| CCOP(=O)(c1ccccc1)N1CCCC(c2ccc(Cl)c(C(F)(F)F)c2)=N1 (configuration not stated) | 5.4 | 1.1 | 4.9 |  |
| CCOP(=O)(c1ccccc1)N1CCCC(c2ccc(F)cc2)=N1 (configuration not stated) | > 11 | 10 | 1.1 |  |
| O=P(OC1CCCC1)(c1ccccc1)N1CCCC(c2ccc(Cl)c(Cl)c2)=N1 (configuration not stated) |  |  | 32.6 |  |
| COP(=O)(c1ccccc1)N1CCCC(c2ccc(F)cc2)=N1 (configuration not stated) | > 11 | 10 | 1.1 |  |
| CC(=O)[C@H]1CC[C@H]2[C@@H]3CC[C@H]4C[C@H](O)CC[C@]4(C)[C@H]3CC[C@]12C [BREXANOLONE] | 2.61 | 0.08 | 32.6 |  |
| COP(=O)(c1ccccc1)N1CCCC(c2ccccc2)=N1 (configuration not stated) |  | > 11 |  |  |

Source: ChEMBL document CHEMBL1132258, “gamma-Aminobutyrate-A receptor modulation by 3-aryl-1-(arylsulfonyl)- 1,4,5,6-tetrahydropyridazines” (J Med Chem, 1999)
